Measured values published in PubChem BioAssay.
Records with an inconclusive call do not appear.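 The calls were made as follows, unless noted: active = growth inhibition above 25% in both replicates, a cutoff set 3 SD above the mean; inconclusive = above 25% in only one replicate; inactive = the rest.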

Columns and labels:
[1] = OD615 S. cerevisiae growth inhibition, permissive medium, pilot counter-assay, permissive growth control for S. cerevisiae lifespan shortening project (AID 705); conditions: OD615, 24 h, at 10 µM, hits give high values
Procedure, shortened: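 Material: engineered DeaD yeast; Compound: one dose 10 µM, DMSO 0.25% final; Detection: absorbance (optical density) at 615 nm; Buffer or medium: permissive raffinose/galactose medium; Timing: 24 h exposure, 30 °C.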

[2] = Restrictive medium S. cerevisiae growth inhibition, OD615, pilot screen of yeast lifespan reduction project, restrictive growth control (AID 706;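 active = growth inhibition above a set limit, 3 SD over mean compound inhibition, in both replicates, cut at about 43% in these data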;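 also: modified DeaD lifespan yeast strain shifted to restrictive glucose medium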); conditions: OD615, 48 h, at 10 µM, hits give high values
Procedure, shortened: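 Buffer or medium: restrictive glucose medium (CSMM-D); test system: modified S. cerevisiae; doses: single dose of 10 µM compound final, 0.25% DMSO; schedule: 48 h compound exposure at 30 °C; detection: absorbance (optical density) measured at 615 nm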

[3] = viability gain of MRP-1-high H69AR cells under doxorubicin, pilot screen, MRP-1 activator project, CellTiter-Glo, duplicate (AID 807;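 active = viability increase at or above a cutoff of the median across tested compounds plus 3 SD, cut at about 8.5% in these data, passing the limit was not always enough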;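 also: compound pretreatment 18-22 h then 72 h combined with doxorubicin; 0% = doxorubicin alone and 100% = vehicle without doxorubicin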); conditions: H69AR viability with doxorubicin, CellTiter-Glo luminescence; at 10 µM; hits give high values
[4] = growth suppression of beta-catenin knockout HCT116, pilot screen, human colon tumor cells (AID 823;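 active = cell viability at or below a set limit in both duplicate runs, the limit being the all-compound median minus 4 SD, cut at about 23% in these data, passing the limit was not always enough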;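 also: 0% = wells killed by 20 µM Hyamine and 100% = untreated DMSO cell wells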); conditions: CellTiter-Glo, 60 h, at 10 µM, hits give low values
[5] = growth suppression of PTEN-deleted HCT116, pilot screen, cell-based, HCT116 clonal line, CellTiter-Glo (AID 824;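 active = viability at or below 27.92% in each of two runs, the all-compound median minus 4 SD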;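 also: 0% = 20 µM Hyamine control and 100% = vehicle cell control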); conditions: 60 h, at 10 µM, hits give low values
[6] = inhibitors of the yeast RAM network, pilot screen, dse1pr::URA3 reporter, 5-FOA selection (AID 869;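 active = inhibition over a set limit, the all-compound mean plus 3 SD, in both replicate runs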;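 also: 0% = DMSO wells with no growth and 100% = 10 µM 1-NA-PP1 with full growth; RAM network block rescues cells from 5-FOA so hits raise OD615 growth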); conditions: S. cerevisiae dse1pr::URA3 5-FOA growth, OD615, 2 d; at 10 µM; hits give high values; strain carries analog-sensitive mutant Cbk1 kinase
[7] = RAM signaling pathway blockade in yeast – S. cerevisiae, Pdr1DBD-CYC8 efflux-inhibited sensitized strain, primary screen (AID 1298;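 active = RAM network inhibition above 8.4% in each of two replicates, 3 SD over the compound average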;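 also: 0% = DMSO untreated cells without growth and 100% = 10 µM 1-NA-PP1 full growth; higher means more yeast growth rescued from 5-FOA killing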); conditions: S. cerevisiae cbk1-as DSE1-URA3 strain, 5-FOA growth OD615, 2 d; at 50 µM; hits give high values

CCOc1cccc(OCCOCCN(C)Cc2ccccc2)c1
inactive: growth inhibition [1] 2.5% | growth inhibition [2] -3.23% | viability increase [3] -4.15% | viability [4] 75.3% | viability [5] 78.9% | inhibition [6] 0.55% | RAM network inhibition [7] 0.2%

CCCc1nc(SCc2ccccn2)c2c(=O)n(C)c(=O)n(C)c2n1
inactive: growth inhibition [1] -3.14% | growth inhibition [2] -0.14% | viability increase [3] 1.81% | viability [4] 83.4% | viability [5] 85.4% | inhibition [6] 1.61% | RAM network inhibition [7] 5.45%

CC1=C(C(N)=O)C(c2ccccc2)n2nc(-c3cccc(C)c3)nc2N1 (stereo unspecified)
inactive: growth inhibition [1] 3.1% | growth inhibition [2] 2.56% | viability increase [3] -2.74% | viability [4] 98.9% | viability [5] 97.1% | inhibition [6] 0.79% | RAM network inhibition [7] 3.91%

CC(=O)c1cc(CN2C(=O)CCC2=O)cs1
inactive: growth inhibition [1] -5.33% | growth inhibition [2] -9.9% | viability increase [3] -0.46% | viability [4] 94.1% | viability [5] 95.6% | inhibition [6] 1.64% | RAM network inhibition [7] 1.46%

COc1cc(C(=O)Nc2cccc(-c3nc4ccccc4o3)c2C)cc(OC)c1OC
inactive: growth inhibition [1] -20.9% | growth inhibition [2] -26.2% | viability increase [3] -2.22% | viability [4] 91.2% | viability [5] 98.7% | inhibition [6] 2.46% | RAM network inhibition [7] 1.35%

CCc1n[nH]c2c1/C(=N\O)CC(C)(C)C2
inactive: growth inhibition [1] -4.62% | growth inhibition [2] -1.83% | viability increase [3] -2.26% | viability [4] 99.4% | viability [5] 108% | inhibition [6] 1.68% | RAM network inhibition [7] 1.03%

COc1ccc(NC(=O)C2CCCN2S(=O)(=O)c2ccc(F)cc2)cc1 (stereo unspecified)
inactive: growth inhibition [1] -11.8% | growth inhibition [2] -12.7% | viability increase [3] -0.14% | viability [4] 109% | viability [5] 99.2% | inhibition [6] 1.87% | RAM network inhibition [7] -1.32%

COc1ccc(S(=O)(=O)NCc2ccc3c(c2)cc(C)n3C)cc1
inactive: growth inhibition [1] -0.89% | growth inhibition [2] -11.2% | viability increase [3] -4.17% | viability [4] 99.1% | viability [5] 96% | inhibition [6] 1.31% | RAM network inhibition [7] 7.17%

COc1ccc(N(CC(=O)NCc2ccco2)S(=O)(=O)c2c(C)nn(C)c2C)cc1
inactive: growth inhibition [1] -11% | growth inhibition [2] -12.6% | viability increase [3] -4.02% | viability [4] 89.8% | viability [5] 92.6% | inhibition [6] 0.185% | RAM network inhibition [7] 0.73%

CC(C)CC(NS(=O)(=O)c1ccc2c(c1)oc(=O)n2C)C(=O)N1CC=C(c2ccccc2)CC1 (stereo unspecified)
inactive: growth inhibition [1] -18.2% | growth inhibition [2] -14.5% | viability increase [3] -3.44% | viability [4] 85.9% | viability [5] 83.3% | inhibition [6] 0.535% | RAM network inhibition [7] 6.89%

COc1ccc(C)cc1NC(=O)CSc1nnc(-c2ccc(OC)c(OC)c2)n1N
inactive: growth inhibition [1] 3.19% | growth inhibition [2] 14% | viability increase [3] -1.57% | viability [4] 102% | viability [5] 98.9% | inhibition [6] 0.235% | RAM network inhibition [7] 7.82%

O=C(c1cnn2ccccc12)N(Cc1ccco1)C1CCCC1
inactive: growth inhibition [1] -12% | growth inhibition [2] -4.11% | viability increase [3] -3.08% | viability [4] 70% | viability [5] 69.8% | inhibition [6] 2.74% | RAM network inhibition [7] 1.62%

O=C(Nc1cnc2ccccc2c1)c1ccncc1
inactive: growth inhibition [1] -8.13% | growth inhibition [2] -8.73% | viability increase [3] -2.98% | viability [4] 99.7% | viability [5] 87.1% | inhibition [6] 2.08% | RAM network inhibition [7] 1.19%

COc1ccc(Nc2nc(N)nc(CN3CCc4ccccc4C3)n2)cc1
inactive: growth inhibition [1] -5.29% | growth inhibition [2] -14.9% | viability increase [3] -5.38% | viability [4] 44.7% | viability [5] 48.4% | inhibition [6] 0.725% | RAM network inhibition [7] 4.84%

CCOc1ccccc1C(=O)NC1CCN(Cc2nnnn2C2CCCC2)CC1
inactive: growth inhibition [1] -6.12% | growth inhibition [2] -7.94% | viability increase [3] -1.67% | viability [4] 102% | viability [5] 98.9% | inhibition [6] 0.9% | RAM network inhibition [7] 1.76%

COc1ccc(-c2c(C)oc3c(CN4CCN(C)CC4)c(O)ccc3c2=O)cc1
inactive: growth inhibition [1] -13.2% | growth inhibition [2] -13.7% | viability increase [3] -8.83% | viability [4] 106% | viability [5] 96.5% | inhibition [6] 0.58% | RAM network inhibition [7] -0.85%

CC(C)NS(=O)(=O)c1ccc(NC(=O)c2cccnc2)cc1
inactive: growth inhibition [1] -12.7% | growth inhibition [2] -17.3% | viability increase [3] -0.51% | viability [4] 112% | viability [5] 97.1% | inhibition [6] 1.95% | RAM network inhibition [7] 1.31%

COc1ccc(C2N(c3cccc(Cl)c3)C(=O)C3CCCN32)cc1 (stereo unspecified)
inactive: growth inhibition [1] 6.5% | growth inhibition [2] 6.72% | viability increase [3] -2.85% | viability [4] 102% | viability [5] 98.1% | inhibition [6] 0.115% | RAM network inhibition [7] -1.65%
